Assay results reported in ChEMBL document CHEMBL4680236, “Design, synthesis and structure-activity relationships of novel 15-membered macrolides: Quinolone/quinoline-containing sidechains tethered to the C-6 position of azithromycin acylides” (Eur J Med Chem, 2020).
In brackets after ≈: the same amount, converted by molar mass.

Legend:
Streptococcus pneumoniae [1] = test: Ratio of MBC to MIC against penicillin-susceptible Streptococcus pneumoniae PU09; type: functional
Staphylococcus aureus [2] = test: Antibacterial activity against MLSB/methicillin/ciprofloxacin-resistant Staphylococcus aureus PU32 harboring ermA gene assessed as reduction in microbial growth relative to ciprofloxacin; type: functional
Staphylococcus aureus [3] = test: Bactericidal activity against MLSB/methicillin/ciprofloxacin-resistant Staphylococcus aureus PU32 harboring ermA gene; type: functional
In short: (§1)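 Bacteria were exposed to 1- to 8-fold their MIC of test sample, then transferred to fresh culture medium without antibacterial compound and incubated for the required time. Colonies were then counted. MBC is the lowest concentration giving a reduction in colony number of >3 Log₁₀.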

Escherichia coli [4] = test: Antibacterial activity against NDM-1 producing Escherichia coli […] assessed as reduction in microbial growth; type: functional
Enterococcus faecium = test: Antibacterial activity against vancomycin-resistant Enterococcus faecium ATCC 700221 assessed as reduction in microbial growth
Enterobacter cloacae = test: Antibacterial activity against Enterobacter cloacae ATCC 43560 assessed as reduction in microbial growth; type: functional
Streptococcus pneumoniae [5] = test: Bactericidal activity against Erythromycin-susceptible Streptococcus pneumoniae ATCC 49619; type: functional
In short: (§2)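 Bacteria were exposed to 1- to 8-fold MIC of the sample, then transferred to fresh medium without antibacterial. After further incubation, colonies were counted. MBC was taken as the lowest concentration giving a >3 log10 reduction in colony number.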

Klebsiella pneumoniae [6] = test: Antibacterial activity against NDM-1 producing Klebsiella pneumoniae ATCC BAA-2146 assessed as reduction in microbial growth; type: functional
Haemophilus influenzae [7] = test: Antibacterial activity against azithromycin-susceptible Haemophilus influenzae ATCC 49247 assessed as reduction in microbial growth relative to ciprofloxacin; type: functional
Haemophilus influenzae [8] = test: Bactericidal activity against azithromycin-susceptible Haemophilus influenzae ATCC 49247; type: functional; in short: as §2
Escherichia coli [9] = test: Antibacterial activity against ESBL negative Escherichia coli 16-7 assessed as reduction in microbial growth; type: functional
Staphylococcus aureus [10] = test: Bactericidal activity against MLSB/methicillin-resistant Staphylococcus aureus 15B196; type: functional; in short: as §1
Streptococcus pneumoniae [11] = test: Bactericidal activity against penicillin-susceptible Streptococcus pneumoniae PU09 harboring mef gene; type: functional; in short: as §1
Pseudomonas aeruginosa = test: Antibacterial activity against Pseudomonas aeruginosa ATCC 27853 assessed as reduction in microbial growth; type: functional
Enterococcus faecalis = test: Antibacterial activity against vancomycin-susceptible Enterococcus faecalis ATCC 29212 assessed as reduction in microbial growth; type: functional
Staphylococcus aureus [12] = test: Antibacterial activity against methicillin-susceptible Staphylococcus aureus ATCC 29213 assessed as reduction in microbial growth; type: functional
Staphylococcus aureus [13] = test: Ratio of MBC to MIC against MLSB/methicillin/ciprofloxacin-resistant Staphylococcus aureus PU32 harboring ermA gene; type: functional
Escherichia coli [14] = test: Antibacterial activity against ESBL positive Escherichia coli 16-1 assessed as reduction in microbial growth; type: functional
[15] = test system: Staphylococcus epidermidis; test: Antibacterial activity against methicillin-resistant Staphylococcus epidermidis 16-5 assessed as reduction in microbial growth; type: functional
Klebsiella pneumoniae [16] = test: Antibacterial activity against ESBL producing Klebsiella pneumoniae 16-14 assessed as reduction in microbial growth; type: functional
Acinetobacter baumannii = test: Antibacterial activity against Acinetobacter baumannii ATCC 19606 assessed as reduction in microbial growth; type: functional; conditions: ATCC 19606 = CIP 70.34 = JCM 6841
Streptococcus pneumoniae [17] = test: Ratio of MBC to MIC against MLSB-resistant Streptococcus pneumoniae 07P390 harboring ermB; type: functional
Streptococcus pneumoniae [18] = test: Bactericidal activity against MLSB-resistant Streptococcus pneumoniae 07P390 harboring ermB gene assessed as reduction in microbial growth; type: functional; in short: as §1
Staphylococcus aureus [19] = test: Antibacterial activity against methicillin-resisitant Staphylococcus aureus 16-30 assessed as reduction in microbial growth; type: functional
Staphylococcus aureus [20] = test: Antibacterial activity against MLSB/methicillin-resistant Staphylococcus aureus 15B196 assessed as reduction in microbial growth relative to ciprofloxacin; type: functional
Staphylococcus aureus [21] = test: Antibacterial activity against MLSB/methicillin/ciprofloxacin-resistant Staphylococcus aureus PU32 harboring ermA gene assessed as reduction in microbial growth; type: functional
Haemophilus influenzae [22] = test: Antibacterial activity against azithromycin-susceptible Haemophilus influenzae ATCC 49247 assessed as reduction in microbial growth; type: functional
Staphylococcus aureus [23] = test: Antibacterial activity against MLSB/methicillin-resistant Staphylococcus aureus 15B196 assessed as reduction in microbial growth; type: functional
Haemophilus influenzae [24] = test: Ratio of MBC to MIC against azithromycin-susceptible Haemophilus influenzae ATCC 49247; type: functional
Streptococcus pneumoniae [25] = test: Antibacterial activity against Erythromycin-susceptible Streptococcus pneumoniae ATCC 49619 assessed as reduction in microbial growth; type: functional
[26] = test system: Staphylococcus epidermidis; test: Antibacterial activity against methicillin-susceptible Staphylococcus epidermidis ATCC 12228 assessed as reduction in microbial growth; type: functional
Shigella = test: Antibacterial activity against Shigella ATCC 12022 assessed as reduction in microbial growth; type: functional
Streptococcus pneumoniae [27] = test: Ratio of MBC to MIC against Erythromycin-susceptible Streptococcus pneumoniae ATCC 49619; type: functional
Streptococcus pneumoniae [28] = test: Antibacterial activity against penicillin-susceptible Streptococcus pneumoniae PU09 harboring mef gene assessed as reduction in microbial growth; type: functional
Streptococcus pneumoniae [29] = test: Antibacterial activity against MLSB-resistant Streptococcus pneumoniae 07P390 harboring ermB gene assessed as reduction in microbial growth; type: functional
Klebsiella aerogenes = test: Antibacterial activity against Enterobacter aerogenes ATCC 13048 assessed as reduction in microbial growth; type: functional
Escherichia coli [30] = test: Antibacterial activity against Escherichia coli JW5503-1 depletion of toIC efflux gene assessed as reduction in microbial growth; type: functional
Escherichia coli [31] = test: Antibacterial activity against Escherichia coli JW5503-KanS depletion of toIC efflux gene assessed as reduction in microbial growth; type: functional
Streptococcus pyogenes = test: Antibacterial activity against MLSB-resistant Streptococcus pyogenes 12-206 harboring ermA gene assessed as reduction in microbial growth; type: functional

Compound	Ratio (Streptococcus pneumoniae [1])	MBC (Staphylococcus aureus [3]) [µg/mL]	MIC (Escherichia coli [4]) [µg/mL]	MIC (Enterococcus faecium) [µg/mL]	MIC (Enterobacter cloacae) [µg/mL]	MBC (Streptococcus pneumoniae [5]) [µg/mL]	MIC (Klebsiella pneumoniae [6]) [µg/mL]	MBC (Haemophilus influenzae [8]) [µg/mL]	MIC (Escherichia coli [9]) [µg/mL]	MBC (Staphylococcus aureus [10]) [µg/mL]	MBC (Streptococcus pneumoniae [11]) [µg/mL]	MIC (Pseudomonas aeruginosa) [µg/mL]	MIC (Enterococcus faecalis) [µg/mL]	MIC (Staphylococcus aureus [12]) [µg/mL]	Ratio (Staphylococcus aureus [13])	MIC (Staphylococcus aureus [21]) [µg/mL]	MIC (Staphylococcus aureus [23]) [µg/mL]	MIC (Streptococcus pneumoniae [25]) [µg/mL]	MIC (Streptococcus pneumoniae [28]) [µg/mL]	MIC (Streptococcus pneumoniae [29]) [µg/mL]	further results
CC[C@H]1OC(=O)[C@H](C)[C@@H](OC(=O)Cc2ccccn2)[C@H](C)[C@@H](O[C@@H]2O[C@H](C)C[C@H](N(C)C)[C@H]2O)[C@](C)(OC(=O)CCNCCC#Cc2cnc3ccccc3c2)C[C@@H](C)CN(C)[C@H](C)[C@@H](O)[C@]1(C)O	1	> 8	8	> 64	32	0.125 (≈ 0.13 µM)	32	4 (≈ 4.17 µM)	8	> 256	1 (≈ 1.04 µM)	> 64	1	1	>8	1	128	0.062	1	0.5	fold change (FC) (Staphylococcus aureus [2]): 0.0054; fold change (FC) (Haemophilus influenzae [7]): 172; MIC (Escherichia coli [14]): 8 µg/mL; MIC [15]: > 64 µg/mL; MIC (Klebsiella pneumoniae [16]): 16 µg/mL; MIC (Acinetobacter baumannii): > 64 µg/mL; Ratio (Streptococcus pneumoniae [17]): >8; MBC (Streptococcus pneumoniae [18]): > 4 µg/mL; MIC (Staphylococcus aureus [19]): > 64 µg/mL; fold change (FC) (Staphylococcus aureus [20]): 88; MIC (Haemophilus influenzae [22]): 2 µg/mL; Ratio (Haemophilus influenzae [24]): 2; MIC [26]: 0.25 µg/mL; MIC (Shigella): 8 µg/mL; Ratio (Streptococcus pneumoniae [27]): 2; MIC (Klebsiella aerogenes): 32 µg/mL
O=C(O)c1cn(C2CC2)c2cc(N3CCNCC3)c(F)cc2c1=O [CIPROFLOXACIN]		> 256						0.008 (≈ 0.0241 µM)		0.5 (≈ 1.51 µM)						256	0.5	2	2	2	MIC (Escherichia coli [30]): ≤ 0.064 µg/mL; MIC (Escherichia coli [31]): ≤ 0.064 µg/mL; MIC (Streptococcus pyogenes): 0.5 µg/mL
CC[C@H]1OC(=O)[C@H](C)[C@@H](OC(=O)Cc2ccccn2)[C@H](C)[C@@H](O[C@@H]2O[C@H](C)C[C@H](N(C)C)[C@H]2O)[C@](C)(OC(=O)CCNCCCNc2cc3c(=O)c(C(=O)O)cn(C4CC4)c3cc2Cl)C[C@@H](C)CN(C)[C@H](C)[C@@H](O)[C@]1(C)O	1	> 64	64	> 64	64	0.125 (≈ 0.114 µM)	> 64	64 (≈ 58.2 µM)	64		1 (≈ 0.909 µM)	> 64	8	8	>8	8	> 256	0.125	1	1	MIC (Escherichia coli [14]): 32 µg/mL; MIC [15]: > 64 µg/mL; MIC (Klebsiella pneumoniae [16]): 64 µg/mL; MIC (Acinetobacter baumannii): > 64 µg/mL; Ratio (Streptococcus pneumoniae [17]): >8; MBC (Streptococcus pneumoniae [18]): > 8 µg/mL; MIC (Staphylococcus aureus [19]): > 64 µg/mL; MIC (Haemophilus influenzae [22]): 16 µg/mL; Ratio (Haemophilus influenzae [24]): 4; MIC [26]: 4 µg/mL; MIC (Shigella): 16 µg/mL; Ratio (Streptococcus pneumoniae [27]): 1; MIC (Klebsiella aerogenes): 64 µg/mL
